Results reported in ChEMBL document CHEMBL4715736, “Identification of anticancer agents based on the thieno[2,3-b]pyridine and 1H-pyrazole molecular scaffolds” (2016).

Columns and labels:
Assay type in all cases: functional
[1] = system: HCT-116; assay: Growth inhibition of human HCT-116 cells assessed as cell growth at 10 uM incubated for 48 hrs by sulforhodamine B assay relative to control; conditions: read-out: Activity
Outline: (§1)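 Submitted to the NCI Developmental Therapeutics Program for the NCI60 human tumour cell line panel. First screen at a single 10 µM concentration. Read-out is growth relative to untreated control cells set at 100%.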

[2] = system: HOP-62; assay: Growth inhibition of human HOP-62 cells assessed as cell growth at 10 uM incubated for 48 hrs by sulforhodamine B assay relative to control; conditions: read-out: Activity; outline: as §1
[3] = system: TK-10; assay: Growth inhibition of human TK-10 cells assessed as cell growth at 10 uM incubated for 48 hrs by sulforhodamine B assay relative to control; conditions: read-out: Activity
Outline: (§2)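 Run by the NCI Developmental Therapeutics Program as part of its 60-line human tumour panel. Each compound tested at a single 10 µM dose. Growth expressed as % relative to untreated control cells (100%).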

[4] = system: Malme-3M; assay: Growth inhibition of human Malme-3M cells assessed as cell growth at 0.01 uM incubated for 48 hrs by sulforhodamine B assay relative to control; conditions: read-out: Activity
[5] = system: SNB-75; assay: Growth inhibition of human SNB-75 cells assessed as cell growth at 10 uM incubated for 48 hrs by sulforhodamine B assay relative to control; conditions: read-out: Activity; outline: as §2
[6] = system: SK-OV-3; assay: Growth inhibition of human SK-OV-3 cells assessed as cell growth at 10 uM incubated for 48 hrs by sulforhodamine B assay relative to control; conditions: read-out: Activity; outline: as §2
[7] = system: BT-549; assay: Growth inhibition of human BT-549 cells assessed as cell growth at 10 uM incubated for 48 hrs by sulforhodamine B assay relative to control; conditions: read-out: Activity
Outline: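 NCI Developmental Therapeutics Program NCI60 human tumour cell line panel, one-dose primary screen with every compound at 10 µM. Growth is expressed as % of untreated control cells (100%).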

[8] = system: SN12C; assay: Growth inhibition of human SN12C cells assessed as cell growth at 10 uM incubated for 48 hrs by sulforhodamine B assay relative to control; conditions: read-out: Activity; outline: as §2
[9] = system: NCI-H522; assay: Growth inhibition of human NCI-H522 cells assessed as cell growth at 10 uM incubated for 48 hrs by sulforhodamine B assay relative to control; conditions: read-out: Activity; outline: as §1
[10] = system: BT-549; assay: Growth inhibition of human BT-549 cells assessed as cell growth at 100 uM incubated for 48 hrs by sulforhodamine B assay relative to control; conditions: read-out: Activity
[11] = system: HT-29; assay: Growth inhibition of human HT-29 cells assessed as cell growth at 10 uM incubated for 48 hrs by sulforhodamine B assay relative to control; conditions: read-out: Activity; outline: as §1
[12] = system: NCI-H226; assay: Growth inhibition of human NCI-H226 cells assessed as cell growth at 10 uM incubated for 48 hrs by sulforhodamine B assay relative to control; conditions: read-out: Activity; outline: as §1
[13] = system: SK-OV-3; assay: Growth inhibition of human SK-OV-3 cells incubated for 48 hrs by sulforhodamine B assay; conditions: for CC50: read-out: LC50 (the source's name)
Outline: (§3)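 NCI DTP 60-line human tumour panel. Dose-response curves were run only for ligands active in the initial 10 µM screen. GI50 (concentration giving 50% of maximal inhibition of proliferation) and TGI (concentration giving total growth inhibition) were derived from these curves.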

[14] = system: UO-31; assay: Growth inhibition of human UO-31 cells assessed as cell growth at 10 uM incubated for 48 hrs by sulforhodamine B assay relative to control; conditions: read-out: Activity; outline: as §2
[15] = system: SNB-19; assay: Growth inhibition of human SNB-19 cells assessed as cell growth at 10 uM incubated for 48 hrs by sulforhodamine B assay relative to control; conditions: read-out: Activity; outline: as §2
[16] = system: NCI-H460; assay: Growth inhibition of human NCI-H460 cells assessed as cell growth at 1 uM incubated for 48 hrs by sulforhodamine B assay relative to control; conditions: read-out: Activity
[17] = system: NCI-H522; assay: Growth inhibition of human NCI-H522 cells assessed as cell growth at 1 uM incubated for 48 hrs by sulforhodamine B assay relative to control; conditions: read-out: Activity
[18] = system: SR; assay: Growth inhibition of human SR cells assessed as cell growth at 10 uM incubated for 48 hrs by sulforhodamine B assay relative to control; conditions: read-out: Activity; outline: as §2
[19] = system: SF-539; assay: Growth inhibition of human SF-539 cells incubated for 48 hrs by sulforhodamine B assay; conditions: for CC50: read-out: LC50 (the source's name); outline: as §3
[20] = system: Malme-3M; assay: Growth inhibition of human Malme-3M cells assessed as cell growth at 10 uM incubated for 48 hrs by sulforhodamine B assay relative to control; conditions: read-out: Activity; outline: as §1
[21] = system: RXF 393; assay: Growth inhibition of human RXF 393 cells assessed as cell growth at 10 uM incubated for 48 hrs by sulforhodamine B assay relative to control; conditions: read-out: Activity; outline: as §2
[22] = system: SK-MEL-2; assay: Growth inhibition of human SK-MEL-2 cells assessed as cell growth at 10 uM incubated for 48 hrs by sulforhodamine B assay relative to control; conditions: read-out: Activity; outline: as §2
[23] = system: NCI-H460; assay: Growth inhibition of human NCI-H460 cells assessed as cell growth at 10 uM incubated for 48 hrs by sulforhodamine B assay relative to control; conditions: read-out: Activity; outline: as §1
[24] = system: UACC-257; assay: Growth inhibition of human UACC-257 cells assessed as cell growth at 10 uM incubated for 48 hrs by sulforhodamine B assay relative to control; conditions: read-out: Activity; outline: as §2
[25] = system: MOLT-4; assay: Growth inhibition of human MOLT-4 cells assessed as cell growth at 10 uM incubated for 48 hrs by sulforhodamine B assay relative to control; conditions: read-out: Activity; outline: as §1
[26] = system: TK-10; assay: Growth inhibition of human TK-10 cells assessed as cell growth at 1 uM incubated for 48 hrs by sulforhodamine B assay relative to control; conditions: read-out: Activity
[27] = system: A498; assay: Growth inhibition of human A498 cells assessed as cell growth at 10 uM incubated for 48 hrs by sulforhodamine B assay relative to control; conditions: read-out: Activity
Outline: (§4)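 NCI Developmental Therapeutics Program NCI60 panel. Compounds that were active in the 10 µM one-dose screen went on to dose–response testing. Growth at each concentration is expressed relative to untreated control (100%). GI50 (concentration giving 50% of maximal inhibition of proliferation) and TGI (concentration giving total growth inhibition) were derived from the curves.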

[28] = system: M14; assay: Growth inhibition of human M14 cells assessed as cell growth at 10 uM incubated for 48 hrs by sulforhodamine B assay relative to control; conditions: read-out: Activity; outline: as §1
[29] = system: MDA-MB-468; assay: Growth inhibition of human MDA-MB-468 cells assessed as cell growth at 0.01 uM incubated for 48 hrs by sulforhodamine B assay relative to control; conditions: read-out: Activity
[30] = system: SK-MEL-5; assay: Growth inhibition of human SK-MEL-5 cells assessed as cell growth at 10 uM incubated for 48 hrs by sulforhodamine B assay relative to control; conditions: read-out: Activity; outline: as §2
[31] = system: KM12; assay: Growth inhibition of human KM12 cells assessed as cell growth at 10 uM incubated for 48 hrs by sulforhodamine B assay relative to control; conditions: read-out: Activity; outline: as §1
[32] = system: HCT-15; assay: Growth inhibition of human HCT-15 cells assessed as cell growth at 10 uM incubated for 48 hrs by sulforhodamine B assay relative to control; conditions: read-out: Activity; outline: as §1
[33] = system: 786-0; assay: Growth inhibition of human 786-0 cells assessed as cell growth at 10 uM incubated for 48 hrs by sulforhodamine B assay relative to control; conditions: read-out: Activity; outline: as §4
[34] = system: CAKI-1; assay: Growth inhibition of human CAKI-1 cells assessed as cell growth at 10 uM incubated for 48 hrs by sulforhodamine B assay relative to control; conditions: read-out: Activity; outline: as §4

Row | SMILES | growth at 10 µM [1] [%] | growth at 10 µM [2] [%] | growth at 10 µM [3] [%] | growth at 0.01 µM [4] [%] | growth at 10 µM [5] [%] | growth at 10 µM [6] [%] | growth at 10 µM [7] [%] | growth at 10 µM [8] [%] | growth at 10 µM [9] [%] | growth at 100 µM [10] [%] | growth at 10 µM [11] [%] | growth at 10 µM [12] [%] | GI50 [13] [µM] | TGI [13] [µM] | CC50 [13] [µM] | growth at 10 µM [14] [%] | growth at 10 µM [15] [%] | growth at 1 µM [16] [%] | growth at 1 µM [17] [%] | growth at 10 µM [18] [%] | also measured
1 | COc1cccc(NC(=O)c2sc3nc4c(cc3c2N)CN(Cc2ccccc2)CC4)c1 | 23 | -17 | 28 | 97 | -38 | 11 | 23 | 52 | 61 | -32 | 16 | 41 | 2.78 | 14 | 62.5 | 24 | 35 | 92 | 74 | 40 | GI50 [19]: 1.99 µM; TGI [19]: 6.56 µM; CC50 [19]: 36.4 µM; growth at 10 µM [20]: 12%; growth at 10 µM [21]: 6%; growth at 10 µM [22]: 51%; growth at 10 µM [23]: 24%; growth at 10 µM [24]: 44%; growth at 10 µM [25]: 69%; growth at 1 µM [26]: 98%; growth at 10 µM [27]: 29%; growth at 10 µM [28]: 56%; growth at 0.01 µM [29]: 92%; growth at 10 µM [30]: 35%; growth at 10 µM [31]: 57%; growth at 10 µM [32]: 30%; growth at 10 µM [33]: 22%; growth at 10 µM [34]: 53%
2 | Cc1ccc(NC(=O)c2sc3nc4c(cc3c2N)C(=O)CCC4)cc1C | 23 | 23.6 | 56 | 96 | -10.3 | 4.9 | 63 | 35 | -9.22 | 42 | 1 | 56 | 0.534 | > 100 | > 100 | 45 | 31 | 11 | 1 | 11 | GI50 [19]: 0.404 µM; CC50 [19]: > 100 µM; growth at 10 µM [20]: 47%; growth at 10 µM [21]: -18%; growth at 10 µM [22]: 31%; growth at 10 µM [23]: 4%; growth at 10 µM [24]: 54.2%; growth at 10 µM [25]: 27.6%; growth at 1 µM [26]: 52%; growth at 10 µM [27]: -16%; growth at 10 µM [28]: -23%; growth at 0.01 µM [29]: 95%; growth at 10 µM [30]: 16%; growth at 10 µM [31]: 19.5%; growth at 10 µM [32]: 27%; growth at 10 µM [33]: 29%; growth at 10 µM [34]: 35.7%
